Among the data in ChEMBL document CHEMBL5104216, “Fragment-Sized Thiazoles in Fragment-Based Drug Discovery Campaigns: Friend or Foe?” (ACS Med Chem Lett, 2022) are Activity_index, Activity and Stability values, retold here.

Data set [1] can be described thus: Redox activity of compound assessed as redox index at 100 uM in presence of 1 mM DTT measured by HRP-PR assay. It counts as physicochemical. In outline:
(§1)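 H2O2 from redox cycling, with or without DTT, detected with horseradish peroxidase-phenol red (HRP-PR).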

In data set [2] the target is Replicase polyprotein 1ab (Severe acute respiratory syndrome coronavirus 2) (UniProt P0DTD1). Description: Inhibition of recombinant SARS-CoV-2 3CLpro expressed in Escherichia coli NiCo21(DE3) assessed as residual activity at 500 uM using DABCYL-KTSAVLQSGFRKME-EDANS as substrate preincubated for 30 mins in presence of 1mM DTT followed by substrate addition and measured by FRET assay relative to control. The gist of the method: (§2)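 Kinetic fluorescence read-out of cleavage of a FRET substrate carrying a DABCYL–EDANS pair. Compounds were tested at 500–625 μM, and <50% residual activity was taken as the activity threshold. To exclude false positives, absorbance at the excitation and emission wavelengths and autofluorescence of the compounds were measured.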

Data set [3] concerns the target UDP-N-acetylglucosamine 1-carboxyvinyltransferase (Escherichia coli K-12) (UniProt P0A749). Description: Inhibition of recombinant Escherichia coli MurA assessed as residual activity at 500 uM using UDP-N-acetylglucosamine as substrate preincubated for 30 mins followed by substrate addition and measured by malachite green based colorimetric assay relative to control. The gist of the method:
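E. coli MurA at 500–625 μM with 30 min preincubation before substrate addition. Malachite green colorimetric read-out. Activity threshold was <50% residual activity.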

Data set [4] in a line: Redox activity of compound assessed as redox index at 100 uM in presence of 100 uM TCEP measured by H2DCFDA assay. It counts as physicochemical. In outline:
(§3)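 Reactive oxygen species, with or without the reducing agent TCEP, detected with the fluorescent probe H2DCFDA. Compound spectral interference (autofluorescence) checked under the assay conditions.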

Data set [5] can be described thus: Redox activity of compound assessed as redox index at 100 uM measured by HRP-PR assay. The class given is physicochemical. In outline: as §1
The nature of data set [6]: Redox activity of compound assessed as redox index at 10 uM measured by resazurin assay. The class given is physicochemical. The gist of the method: (§4)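 Free radicals formed by redox cycling with DTT detected with resazurin by fluorimetric read-out. Spectral interference checked.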
Data set [7] deals with UDP-N-acetylglucosamine 1-carboxyvinyltransferase (Escherichia coli K-12) (UniProt P0A749). Nature of the data set: Inhibition of recombinant Escherichia coli MurA assessed as residual activity at 500 uM using UDP-N-acetylglucosamine as substrate and measured by malachite green based colorimetric assay relative to control. The gist of the method:
(§5)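 Screened at 500–625 μM with malachite green colorimetric read-out. Activity threshold was <50% residual activity.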

The nature of data set [8]: Redox activity of compound assessed as redox index at 1 uM measured by resazurin assay. It counts as physicochemical. In outline: as §4
(The colour change of resazurin is a common sign of viable cells or microbes.)

For data set [9], the target named is Replicase polyprotein 1ab (Severe acute respiratory syndrome coronavirus 2) (UniProt P0DTD1). Nature of the data set: Inhibition of recombinant SARS-CoV-2 3CLpro expressed in Escherichia coli NiCo21(DE3) assessed as residual activity at 500 uM using DABCYL-KTSAVLQSGFRKME-EDANS as substrate preincubated for 30 mins followed by substrate addition and measured by FRET assay relative to control. The gist of the method: as §2

The target in data set [10] is UDP-N-acetylglucosamine 1-carboxyvinyltransferase (Escherichia coli K-12) (UniProt P0A749). Description: Inhibition of recombinant Escherichia coli MurA assessed as residual activity at 500 uM using UDP-N-acetylglucosamine as substrate preincubated for 30 mins in presence of 1 mM DTT followed by substrate addition and measured by malachite green based colorimetric assay relative to control.
UDP-N-acetylglucosamine 1-carboxyvinyltransferase (Escherichia coli K-12), sequence (P0A749 whole entry): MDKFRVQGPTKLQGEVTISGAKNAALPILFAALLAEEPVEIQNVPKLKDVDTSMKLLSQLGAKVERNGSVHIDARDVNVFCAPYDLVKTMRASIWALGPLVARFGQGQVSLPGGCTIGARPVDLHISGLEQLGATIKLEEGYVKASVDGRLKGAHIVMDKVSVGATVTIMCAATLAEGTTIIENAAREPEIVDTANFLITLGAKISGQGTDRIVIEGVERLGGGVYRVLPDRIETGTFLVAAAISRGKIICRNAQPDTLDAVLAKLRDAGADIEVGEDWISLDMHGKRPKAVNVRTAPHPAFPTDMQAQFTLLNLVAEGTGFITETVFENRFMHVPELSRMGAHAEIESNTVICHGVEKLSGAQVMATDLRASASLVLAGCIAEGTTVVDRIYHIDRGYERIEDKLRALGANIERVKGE

The target in data set [11] is D-alanine--D-alanine ligase B (Escherichia coli K-12) (UniProt P07862). Nature of the data set: Inhibition of recombinant Escherichia coli DdlB assessed as residual activity at 500 uM using D-alanine as substrate incubated for 20 mins and measured by malachite green based colorimetric assay relative to control. The gist of the method: as §5
Data set [12] relates to Mycobacterium tuberculosis. Description: Inhibition of Mycobacterium tuberculosis MetAP1a assessed as residual activity at 625 uM using L-methionine 7-amido-4-methylcoumarin as fluorogenic substrate and measured by fluorescence based assay. The gist of the method: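 Kinetic fluorescence assay in which the enzyme hydrolyses L-methionine 7-amido-4-methylcoumarin to fluorescent 7-amino-4-methylcoumarin. Compounds were tested at 500–625 μM, and activity was called at <50% residual activity. Spectral interference was checked by measuring absorbance at the excitation and emission wavelengths and compound autofluorescence.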

A short description of data set [13]: Thiol reactivity of compound measured by TNB2- assay. The class given is physicochemical. The gist of the method:
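Reactivity toward the thiol surrogate TNB2– in a nonproteinaceous setting without TCEP. Reversibility tested by adding TCEP and checking that absorbance was restored.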

Data set [14] can be described thus: Redox activity of compound assessed as redox index at 100 uM measured by H2DCFDA assay. The class given is physicochemical. In outline: as §3
A short description of data set [15]: Aqueous stability of the compound at pH 7.4 measured after 60 mins by spectrophotometric analysis. It counts as physicochemical. The settings on record: buffer, pH 7.4, 1 h. In outline:
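Followed by spectrophotometry as changes in the compound absorption spectrum over time in 50 mM Tris-HCl pH 7.4, 0.5 mM EDTA, read after 60 min in 96-well microplate format. Compounds with low absorbance were not evaluated.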

Regarding `Nc1nc(C(=O)O)cs1`, the Activity_index is 1 in [1]; 1.6 in data set [4]; 1 in data set [5]; 1.1 in data set [6]; 1 in data set [8]; 2.1 in data set [14]. The Activity was found to be 84.9% in data set [2]; 0% in data set [3]; 1.6% in [7]; 14.2% in [9]; 107% in data set [10]; 96% in [11]. Further, the Activity in [12] was 155%; in data set [13], “Active”.

For `Cc1cnc(Br)s1`, the Activity_index in data set [1] is 1; in data set [4], 0.9; in data set [5] it was 1; in data set [6] it was 1; in [8], 0.9; in data set [14], 0.9. The Activity in [2] was determined as 79.1%; in data set [3] it was 8.2%; in data set [7], 45.2%; in data set [9], 19.8%; in data set [10] it was 105%; in [11], 77%. Besides, the Activity in data set [12] was 116%; in [13], “Active”.

Consider `Brc1cnc(Br)s1`, for which the Activity_index in [1] came out at 1; in data set [4], 1; in [5] it was 1; in data set [6], 0.9; in data set [8] it was 0.9; in data set [14] it was 0.7. The Activity was found to be 79.9% in data set [2]; 0% in data set [3]; 13.1% in [7]; 17.1% in data set [9]; 99% in data set [10]; 91% in data set [11]. In addition, the Activity in [12] was 71.7%; in [13] it was “Active”.

In the case of `CC(C)(C)c1csc(N)n1`, the Activity_index is 1 in data set [1]; 0.5 in [4]; 1 in [5]; 0.9 in [6]; 1.1 in data set [8]; 1.1 in data set [14]. Moreover, the Activity was 79.1% in data set [2]; 3.5% in data set [3]; 5.7% in data set [7]; 13% in [9]; 106% in data set [10]; 94% in [11]. Moreover, the Activity was 128% in [12] and “Active” in data set [13].

For `NCCc1cn(Cc2cscn2)nn1`, the Activity_index turned out to be 1 in data set [1]; 1.5 in [4]; 0.9 in data set [5]; 0.9 in [6]; 1 in [8]; 1.2 in [14]. Besides, the Activity in [2] worked out at 87.4%; in data set [3], 0%; in data set [7], 28.1%; in [9], 87.2%; in [10], 110%; in data set [11], 82%. Moreover, the Activity in [12] is 94%; in data set [13], “Active”.

For `Cc1nnc(N)s1`, the Activity_index in data set [1] is on record as 1; in data set [4], 1; in [5], 1; in data set [6], 0.9; in data set [8], 0.9; in data set [14], 1. The Activity stood at 81.9% in data set [2]; 89.5% in data set [3]; 92.9% in [7]; 121% in data set [9]; 99.4% in data set [10]; 98% in data set [11]. For the same compound, the Activity in data set [12] worked out at 114%. The Stability entry in [15] is given as “Stable”.

Take `Nc1nc(-c2ccncc2)cs1`: the Activity_index is 1 in data set [1]; 1.2 in data set [4]; 0.8 in [5]; 1 in data set [6]; 1 in data set [8]; 1.1 in data set [14]. Besides, the Activity in data set [2] is 77.8%; in data set [3], 56.7%; in [7], 86.7%; in data set [9] it was 91.9%; in [10], 103%; in [11], 96%. Also, in [12], the Activity is 110%. For the same compound, in [15], the Stability result is “Stable”.

Consider `Brc1nncs1`, for which the Activity_index in [1] amounted to 1; in data set [4] it was 1.2; in data set [5] it was 1; in data set [6] it was 0.9; in data set [8], 0.9; in data set [14] it was 1. In addition, the Activity was determined as 78.3% in data set [2]; 143% in data set [3]; 47% in data set [7]; 5.1% in data set [9]; 114% in data set [10]; 93% in data set [11]. The Activity in [12] is 106%; in [13] it was “Active”.

Turning to `Nc1ccc(S(=O)(=O)Nc2nccs2)cc1` [SULFATHIAZOLE], the Activity_index in data set [1] is 1; in [4], 1.1; in [5] it was 1; in [6], 1; in [8] it was 0.9; in data set [14], 1.2. Besides, the Activity was determined as 74.2% in data set [2]; 82.3% in data set [3]; 96.5% in data set [7]; 71.7% in data set [9]; 100% in [10]; 94% in data set [11]. Also, the Activity in [12] stood at 94%. In addition, the Stability result in data set [15] is “Stable”.

For `Clc1nccs1`, the Activity_index in data set [1] worked out at 1; in data set [4], 0.9; in [5], 1; in [6], 0.9; in data set [8] it was 1; in data set [14] it was 1. The Activity in data set [2] is 73.8%; in data set [3] it was 0.8%; in data set [7], 18.9%; in [9], 23.1%; in [10], 107%; in data set [11], 93%. Further, in data set [12], the Activity was found to be 122%. For the same compound, the Stability entry in data set [15] is “Stable”.

Regarding `CCOC(=O)c1csc(Br)n1`, the Activity_index in [1] was found to be 1; in [4], 0.9; in data set [5], 1; in data set [6], 1; in data set [8] it was 0.9; in data set [14], 1. Also, the Activity in data set [2] came to 80.7%; in [3], 84%; in data set [7], 89.8%; in data set [9], 71.7%; in data set [10] it was 100%; in data set [11], 97%. Further, the Activity in data set [12] is 90.8%. The Stability entry in data set [15] is recorded as “Stable”.

As for `Cc1nc(C(=O)O)cs1`, the Activity_index is on record as 1 in data set [1]; 1.6 in data set [4]; 1 in [5]; 1 in [6]; 0.9 in data set [8]; 0.9 in data set [14]. The Activity came to 78.7% in data set [2]; 1.6% in data set [3]; 7.2% in [7]; 3.4% in data set [9]; 105% in [10]; 92% in [11]. The Activity in [12] turned out to be 73.9%. For the same compound, the Stability result in data set [15] is listed as “Stable”.
